NPY-Y1 PAM-ag = potentiates or activates human NPY-Y1 receptor. P25929. activation, % at 3.6 µM. NPY-Y1 expressing cells, potentiator/agonist activation. AID 1304. 0.37% of 220,000 active; in the data active = activation above about 33%, passing the limit was not always enough;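 note: cells stimulated with NPY at EC10 then isoproterenol at EC100; 0% = low agonist plus stimulus and 100% = saturating agonist plus stimulus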
Target sequence (P25929 whole entry, looked up): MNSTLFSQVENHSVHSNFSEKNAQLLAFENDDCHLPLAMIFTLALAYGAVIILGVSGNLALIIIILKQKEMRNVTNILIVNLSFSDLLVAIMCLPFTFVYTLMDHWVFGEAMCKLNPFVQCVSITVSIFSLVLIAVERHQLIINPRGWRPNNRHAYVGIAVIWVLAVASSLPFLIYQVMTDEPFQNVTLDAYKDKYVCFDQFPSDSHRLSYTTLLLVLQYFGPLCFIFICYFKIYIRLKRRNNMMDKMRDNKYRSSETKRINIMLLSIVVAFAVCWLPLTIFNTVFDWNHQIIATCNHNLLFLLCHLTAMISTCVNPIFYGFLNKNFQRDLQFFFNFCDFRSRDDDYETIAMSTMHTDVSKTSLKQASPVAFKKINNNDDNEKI
NPY Y1 blocker = NPY-Y1 (human) receptor antagonism; P25929; HEK293-CNG Y1 cells, membrane potential fluorescence; NPY at EC95, then isoproterenol; inhibition, % at 3.6 µM; 1% of 200,000 active;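 active = inhibition above the campaign mean inhibition of all tested compounds plus 3 SD, cut at about 20% in these data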;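 note: 0% = DMSO wells given NPY plus isoproterenol and 100% = isoproterenol alone without NPY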
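Material: HEK293 Y1/CNG channel cell line; also added: NPY (25 nM), isoproterenol (1 µM), Ro 20-1724 (25 µM); doses: one concentration, 3.6 µM, in 0.4% DMSO; schedule: compound incubation 1 h at room temperature, readout 45 min post-stimulation; technique: membrane potential fluorescence; measure: fluorescence ratio normalized to % inhibition between controls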
NPY-Y2 antag = NPY-Y2 (human) receptor antagonism; NPY-Y2 expressing cells, antagonist mode; P49146; 0.99% of 140,000 active; inhibition, % at 2.7 µM; in the data active = inhibition above about 17%;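 note: 0% = vehicle with agonist challenge and 100% = reference antagonist with challenge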
NPY-Y2 PAM-ag = human NPY-Y2 potentiation or agonism, primary screen. activation, % at 3.6 µM. AID 1359. 0.45% of 220,000 active. cells expressing NPY-Y2, potentiator/agonist read-out; in the data active = activation above about 27%;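 note: cells stimulated with NPY near EC25 plus isoproterenol at EC100; 0% = vehicle plus submaximal agonist and 100% = vehicle plus saturating agonist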
Measles CPE = protection of cells from measles virus; Measles virus-infected cells, CPE protection, absorbance; protection (pct of control), % at 4 µM; 1.5% of 140,000 active; AID 841; in the data active = protection mostly above about 24%, no sharp cut-off; inactive = mostly below about 26%
Rad51 HR inh = Rad51 (human) homologous recombination inhibition; hRad51 DNA strand exchange, fluorescence dequenching; inhibition, % at 10 µM; 0.085% of 200,000 active;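 active = inhibition above 40% at the single screening dose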;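 note: 0% = DMSO control wells and 100% = blanks with heterologous ssDNA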
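material = hRad51 filaments on single-stranded DNA | timing = filaments 15 min 37 °C, then compound 30 min | signal = FRET fluorescence dequenching, excitation 485 nm, emission 520 nm | benchmarks = control wells and blank wells on each plate | evaluation = percent inhibition relative to plate controls and blanks | compound = 10 µM final, single point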
NPY-Y1 antag ct = human NPY-Y1 antagonism in NPY-Y2 counter-screen; shares compounds with NPY-Y2 antag; cell-based NPY-Y1 antagonism counterscreen; inhibition, % at 3.6 µM; 19% of 710 active; AID 1256; in the data active = inhibition above about 20%;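 note: cells challenged with NPY then isoproterenol with cAMP sensed through a CNG channel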
NPY-Y2 ant conf = confirmation of human neuropeptide Y receptor Y2 antagonists; HEK293 NPY-Y2 CNG channel, membrane potential fluorescence; 32% of 710 active; inhibition, % at 2.8 µM; shares compounds with NPY-Y2 antag;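 active = mean inhibition of triplicate wells above the hit cutoff set in the primary screen, cut at about 17% in these data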;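 note: 0% = DMSO with NPY challenge and 100% = BIIE0246 high control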
* = called active by the depositor; nt = no result shown. Hits are enriched below; roughly 2.8% of the tested compounds scored in any of these assays.

SMILES | NPY-Y1 PAM-ag | NPY Y1 blocker | NPY-Y2 antag | NPY-Y2 PAM-ag | Measles CPE | Rad51 HR inh | NPY-Y1 antag ct | NPY-Y2 ant conf
COc1cccc(-c2cc(C(=O)N3CCCc4ccccc43)no2)c1 | -25 | 17 | 19* | 0 | 15 | 4 | 17 | 9
CN(C)CC(C)(C)CNC(=O)CC1C(=O)NCCN1Cc1ccc(-c2ccccc2)cc1 (centres undefined) | -4 | 0 | nt | 11 | nt | -23 | nt | nt
CCn1c(CNC(=O)c2cccs2)n[nH]c1=S | -11 | 1 | 3 | -9 | 13 | nt | nt | nt
C(#CCN1CCOCC1)COC(c1ccccc1)c1ccccc1 | -24 | -2 | 2 | -13 | 10 | -3 | nt | nt
Cc1ccc(SCC(=O)NC(=O)Nc2ccc3c(c2)OCCO3)cc1C | -28 | 1 | 19* | 1 | 6 | -6 | 8 | 14
CCOC(=O)c1c(CSCc2ccccc2)oc2ccc(O)c(CN(C)C)c12 | 20 | nt | nt | -21 | nt | nt | nt | nt
c1ccc(-c2ccc(-c3cnc4n3CCCCC4)cc2)cc1 | -31 | 13 | 24* | -15 | 12 | 4 | 9 | 17
COc1ccc(/C=N/NC(=O)CN(CCc2ccccc2)S(=O)(=O)c2ccc(NC(C)=O)cc2)cc1OC | -10 | -1 | 18* | -5 | 25 | nt | 11 | 44*
CCCn1c(N2CCN(C(=O)Nc3ccccc3)CC2)nc2ccccc21 | -14 | -1 | nt | -7 | nt | 1 | nt | nt
O=C1OC(Nc2cc(Br)cc3cccnc23)c2ccccc21 (centres undefined) | -18 | 4 | 3 | -7 | 7 | 0 | nt | nt
CCC(c1nnnn1CCc1ccccc1)N(Cc1ccco1)Cc1cc2cc(C)cc(C)c2[nH]c1=O (centres undefined) | -21 | 20 | 17* | -20 | 8 | -12 | 8 | 10
Cc1ccc(NC(=O)C(=O)NCCOc2ccc(Cl)cc2)c(C)c1 | -6 | 4 | 21* | -8 | 3 | nt | 14 | 20*
O=C1NC(=O)C(CC(=O)N(Cc2ccco2)C2(C(=O)NC3CCCC3)CCCCC2)N1 (centres undefined) | -20 | 1 | 6 | 9 | 14 | nt | nt | nt
C/C(CC(=O)Nc1ccc2c(c1)OCCO2)=N\NC(=O)c1ccccn1 | 9 | 0 | nt | 2 | nt | -2 | nt | nt
S=C(NCCc1ccccc1)N/N=C/c1ccccc1Cl | -57 | 10 | 43* | -23 | 11 | -4 | 18 | 18*
COc1ccc(/C=C2\CCc3ccccc3C2=O)cc1Cn1nc(C)cc1C | 9 | 8 | 18* | -10 | 14 | 3 | 9 | 4
CC1CCN(CCCNC(=O)c2ccc(CSCc3cccc(Cl)c3)o2)CC1 | -24 | 12 | 17* | -7 | 8 | 5 | 9 | 12
CC(C)CNC(=O)c1oc2ccccc2c1COc1ccccc1 | -29 | 15 | 3 | -6 | 10 | nt | nt | nt
Cc1ccc(S(=O)(=O)Nc2ccc3c(c2)OCCO3)cc1 | 0 | 2 | nt | 8 | nt | 10 | nt | nt
CC(/C=C1\SC(=S)N(NC(=O)c2ccc(C)cc2)C1=O)=C\c1ccccc1 | -11 | 13 | 19* | -18 | 4 | -3 | 17 | 20*
COc1cccc2cc(-c3nc(-c4cccs4)cs3)c(=O)oc12 | -29 | 0 | -2 | -20 | 2 | -13 | nt | nt
Cc1cccc(CSc2nnc(N)n2-c2ccccc2)c1 | -2 | 2 | 6 | -15 | 6 | 8 | nt | nt
Cc1ccc(S(=O)(=O)N(C)C)cc1NC(=O)COC(=O)c1ccc2c(c1)OCCO2 | -6 | 5 | nt | -17 | nt | nt | nt | nt
CCN(CC)CCCN=Cc1c(O)n(Cc2ccccc2)c(=O)c2ccccc12 | 0 | 3 | 4 | -12 | 10 | -2 | nt | nt
CCCCn1c(-c2ccco2)nc2oc3ccccc3c(=O)c2c1=O | 21 | nt | nt | 17 | nt | 3 | nt | nt
SMILES | NPY-Y1 PAM-ag | NPY Y1 blocker | NPY-Y2 antag | NPY-Y2 PAM-ag | Measles CPE | Rad51 HR inh | NPY-Y1 antag ct | NPY-Y2 ant conf
O=C(Nc1cccn(Cc2c(Cl)cccc2Cl)c1=O)c1ccccc1Cl | -21 | 8 | 23* | -6 | 48* | 2 | 12 | 6
COc1cccc(-n2cn[nH]c2=S)c1 | 14 | -2 | nt | 6 | nt | -37 | nt | nt
CCc1ccc(-c2csc(NC(=O)COC(=O)CCc3nc4ccccc4s3)n2)cc1 | 7 | 0 | 5 | 4 | 5 | -3 | nt | nt
OC12CCCCC1C(c1ccc3c(c1)OCO3)N(Cc1ccccc1F)CC2 (centres undefined) | -35 | 4 | 18* | -7 | 26 | nt | 17 | 9
COc1cc([N+](=O)[O-])ccc1NC(=O)CCCOc1ccccc1 | -33 | 7 | 22* | -28 | 2 | nt | 7 | 10
C#Cc1ccc([C@@H]2C=C(C(=O)N3CCN(Cc4ccc5c(c4)OCO5)CC3)O[C@H](OCCCCO)C2)cc1 | 12 | -2 | nt | -9 | nt | nt | nt | nt
C/C(=C\C(=O)c1ccncc1)Nc1ccccc1O | 8 | 1 | 18* | 11 | 3 | -5 | 1 | 8
CC(C)CCNC(=O)Cc1c(C(=O)O)[nH]c2ccc(Cl)cc12 | -1 | 10 | 5 | 11 | 46* | 1 | nt | nt
COc1ccc(CCN(C)CC(=O)Nc2cc(C)nc3ccccc23)cc1OC | 7 | nt | nt | 17 | nt | -5 | nt | nt
COc1ccccc1OCC(O)CNCc1ccc2c(c1)OCO2 (centres undefined) | 79* | nt | nt | 48* | nt | 12 | nt | nt
CC(C)Nc1nnc(Sc2ccc(Cl)cc2[N+](=O)[O-])s1 | -10 | 8 | 21* | -3 | 9 | 0 | 0 | 10
COc1ccc(C2Nc3ccccc3C(=O)N2Cc2ccco2)cc1COc1ccc(F)cc1 (centres undefined) | -50 | 20 | 22* | -21 | 9 | 1 | 10 | 9
O=c1c2ccccc2nnn1CSc1ccccc1 | 13 | 1 | 24* | 0 | 13 | 4 | 6 | 2
CC(C)COC(=O)c1cccc2c1-c1ccccc1/C2=N\O | -42 | 13 | 22* | -8 | 12 | nt | 17 | 39*
O=c1ncn(-c2ccccc2F)c2ncccc12 | 4 | 8 | -2 | 14 | 3 | -41 | nt | nt
O=C(Nc1ccc(Cl)cc1)c1ccc(Br)cc1F | -24 | 9 | nt | -3 | nt | -10 | nt | nt

Source: PubChem
